Test results taken from ChEMBL document CHEMBL1131143, “Predictive models for GABAA/benzodiazepine receptor subtypes: studies of quantitative structure-activity relationships for imidazobenzodiazepines at five recombinant GABAA/benzodiazepine receptor subtypes [alphaxbeta3gamma2 (x = 1-3, 5, and 6)] via comparative molecular field analysis” (J Med Chem, 1998).

Key:
Assay type in all cases: protein-complex assay
[1] = target: T1, GABA-A receptor; alpha-5/beta-3/gamma-2 (Homo sapiens, UniProt P18507+P28472+P31644); assay: Binding affinity for Gamma-aminobutyric acid A receptor alpha-5-beta-3-gamma-2
T1 sequence (P18507 whole entry): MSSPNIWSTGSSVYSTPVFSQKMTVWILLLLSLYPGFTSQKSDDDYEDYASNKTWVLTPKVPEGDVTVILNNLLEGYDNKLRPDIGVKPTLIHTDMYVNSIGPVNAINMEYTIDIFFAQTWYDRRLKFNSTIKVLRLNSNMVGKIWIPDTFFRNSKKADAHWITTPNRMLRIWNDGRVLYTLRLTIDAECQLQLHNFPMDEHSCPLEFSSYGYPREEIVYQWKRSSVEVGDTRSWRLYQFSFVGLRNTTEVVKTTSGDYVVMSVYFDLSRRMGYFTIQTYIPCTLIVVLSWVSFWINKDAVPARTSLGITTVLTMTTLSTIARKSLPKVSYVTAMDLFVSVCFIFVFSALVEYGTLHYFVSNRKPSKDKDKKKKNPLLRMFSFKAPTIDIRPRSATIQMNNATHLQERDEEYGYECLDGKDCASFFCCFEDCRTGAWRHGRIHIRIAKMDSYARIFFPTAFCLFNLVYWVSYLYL
T1 sequence (P28472 whole entry): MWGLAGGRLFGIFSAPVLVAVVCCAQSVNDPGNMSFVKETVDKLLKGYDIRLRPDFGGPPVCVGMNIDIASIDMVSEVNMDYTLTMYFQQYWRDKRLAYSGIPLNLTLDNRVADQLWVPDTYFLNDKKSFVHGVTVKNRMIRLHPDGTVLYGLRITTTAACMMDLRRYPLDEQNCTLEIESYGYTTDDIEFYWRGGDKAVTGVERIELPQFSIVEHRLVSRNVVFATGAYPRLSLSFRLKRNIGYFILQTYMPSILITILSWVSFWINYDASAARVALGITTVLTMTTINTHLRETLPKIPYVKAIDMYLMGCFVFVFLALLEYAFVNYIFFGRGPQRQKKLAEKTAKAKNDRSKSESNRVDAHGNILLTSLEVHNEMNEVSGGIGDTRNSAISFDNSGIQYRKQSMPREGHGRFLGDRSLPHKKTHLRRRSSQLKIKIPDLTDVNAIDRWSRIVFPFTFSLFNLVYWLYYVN
T1 sequence (P31644 whole entry): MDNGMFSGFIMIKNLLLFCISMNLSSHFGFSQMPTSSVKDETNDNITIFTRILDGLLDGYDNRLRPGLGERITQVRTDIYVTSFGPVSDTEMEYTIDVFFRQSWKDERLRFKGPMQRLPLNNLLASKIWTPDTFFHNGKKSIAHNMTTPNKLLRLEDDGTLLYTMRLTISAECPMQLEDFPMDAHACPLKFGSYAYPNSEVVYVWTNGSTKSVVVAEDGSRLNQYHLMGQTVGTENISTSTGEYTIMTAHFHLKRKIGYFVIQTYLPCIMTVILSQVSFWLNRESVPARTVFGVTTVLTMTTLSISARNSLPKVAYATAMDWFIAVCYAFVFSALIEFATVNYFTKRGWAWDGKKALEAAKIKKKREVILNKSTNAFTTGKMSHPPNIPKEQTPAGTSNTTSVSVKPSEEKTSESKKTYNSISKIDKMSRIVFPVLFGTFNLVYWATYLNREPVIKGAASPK

[2] = target: T2, GABA-A receptor; alpha-3/beta-3/gamma-2 (Homo sapiens, UniProt P18507+P28472+P34903); assay: Binding affinity against alpha-3-beta-3-gamma-2 GABAA/BzR receptor subtype.
T2 sequence (P18507 whole entry): T1 sequence (P18507 whole entry)
T2 sequence (P28472 whole entry): T1 sequence (P28472 whole entry)
T2 sequence (P34903 whole entry): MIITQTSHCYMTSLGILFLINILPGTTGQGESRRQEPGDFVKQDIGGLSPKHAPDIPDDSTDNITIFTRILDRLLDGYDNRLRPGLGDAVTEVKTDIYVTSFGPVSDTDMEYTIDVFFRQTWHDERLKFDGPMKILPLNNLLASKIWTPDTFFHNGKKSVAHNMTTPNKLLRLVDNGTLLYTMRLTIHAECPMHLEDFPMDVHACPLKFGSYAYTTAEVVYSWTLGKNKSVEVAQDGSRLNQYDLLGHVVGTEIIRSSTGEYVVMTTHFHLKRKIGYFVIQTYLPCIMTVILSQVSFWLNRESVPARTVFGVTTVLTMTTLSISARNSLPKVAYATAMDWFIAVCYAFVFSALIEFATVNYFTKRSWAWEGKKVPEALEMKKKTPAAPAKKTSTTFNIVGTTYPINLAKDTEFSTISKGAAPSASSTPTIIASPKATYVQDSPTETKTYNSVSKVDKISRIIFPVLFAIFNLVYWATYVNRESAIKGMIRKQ

[3] = target: T3, GABA-A receptor; alpha-2/beta-3/gamma-2 (Homo sapiens, UniProt P18507+P28472+P47869); assay: Binding affinity tested against alpha-2-beta-3-gamma-2 GABAA/BzR receptor subtype.
T3 sequence (P18507 whole entry): T1 sequence (P18507 whole entry)
T3 sequence (P28472 whole entry): T1 sequence (P28472 whole entry)
T3 sequence (P47869 whole entry): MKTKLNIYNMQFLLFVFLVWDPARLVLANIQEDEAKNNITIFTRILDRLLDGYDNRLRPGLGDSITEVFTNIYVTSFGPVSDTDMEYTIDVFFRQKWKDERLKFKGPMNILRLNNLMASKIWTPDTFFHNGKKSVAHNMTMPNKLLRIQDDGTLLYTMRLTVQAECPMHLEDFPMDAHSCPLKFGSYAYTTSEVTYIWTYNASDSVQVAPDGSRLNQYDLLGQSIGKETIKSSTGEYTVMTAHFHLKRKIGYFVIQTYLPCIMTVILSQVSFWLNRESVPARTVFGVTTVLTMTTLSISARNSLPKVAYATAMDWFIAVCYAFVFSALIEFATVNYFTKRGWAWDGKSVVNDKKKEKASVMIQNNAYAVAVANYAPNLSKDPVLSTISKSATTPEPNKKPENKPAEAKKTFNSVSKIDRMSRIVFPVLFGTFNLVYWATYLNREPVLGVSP

[4] = target: GABA-A receptor; alpha-1/beta-3/gamma-2 (Homo sapiens) (UniProt P14867+P18507+P28472); assay: It is the ratio of Ki value for alpha-1-beta-3-gamma-2 to that of alpha-5-beta-3-gamma-2
[5] = target: T4, GABA-A receptor; alpha-1/beta-3/gamma-2 (Homo sapiens, UniProt P14867+P18507+P28472); assay: Binding affinity against alpha-1-beta-3-gamma-2 GABAA/BzR receptor subtype.
T4 sequence (P14867 whole entry): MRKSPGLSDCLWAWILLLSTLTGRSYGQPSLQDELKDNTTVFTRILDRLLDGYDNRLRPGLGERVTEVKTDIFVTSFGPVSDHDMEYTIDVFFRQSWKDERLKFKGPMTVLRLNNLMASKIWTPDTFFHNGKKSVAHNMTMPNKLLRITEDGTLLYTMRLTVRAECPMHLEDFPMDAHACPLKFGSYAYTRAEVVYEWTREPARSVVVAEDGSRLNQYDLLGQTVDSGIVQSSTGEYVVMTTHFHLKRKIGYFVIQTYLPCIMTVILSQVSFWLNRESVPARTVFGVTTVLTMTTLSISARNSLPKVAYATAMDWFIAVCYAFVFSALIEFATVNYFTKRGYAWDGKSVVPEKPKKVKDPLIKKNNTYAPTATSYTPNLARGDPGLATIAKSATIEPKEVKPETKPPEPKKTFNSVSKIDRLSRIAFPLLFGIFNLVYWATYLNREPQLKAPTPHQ
T4 sequence (P18507 whole entry): T1 sequence (P18507 whole entry)
T4 sequence (P28472 whole entry): T1 sequence (P28472 whole entry)

[6] = target: GABA-A receptor; alpha-6/beta-3/gamma-2 (Homo sapiens, UniProt P18507+P28472+Q16445); assay: Binding affinity against Gamma-aminobutyric acid A receptor alpha-6-beta-3-gamma-2
Procedure, shortened: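 Cells scraped into PBS, spun at 3000g, resuspended in 10 mM KH₂PO₄/100 mM KCl pH 7.4. Nonspecific binding with 10⁻⁵ M diazepam; 1 h to equilibrium at 4 °C; filtration, ice-cold buffer wash, scintillation counting.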

Chain of GABA-A receptor; alpha-6/beta-3/gamma-2 (Q16445 whole entry, one chain of several): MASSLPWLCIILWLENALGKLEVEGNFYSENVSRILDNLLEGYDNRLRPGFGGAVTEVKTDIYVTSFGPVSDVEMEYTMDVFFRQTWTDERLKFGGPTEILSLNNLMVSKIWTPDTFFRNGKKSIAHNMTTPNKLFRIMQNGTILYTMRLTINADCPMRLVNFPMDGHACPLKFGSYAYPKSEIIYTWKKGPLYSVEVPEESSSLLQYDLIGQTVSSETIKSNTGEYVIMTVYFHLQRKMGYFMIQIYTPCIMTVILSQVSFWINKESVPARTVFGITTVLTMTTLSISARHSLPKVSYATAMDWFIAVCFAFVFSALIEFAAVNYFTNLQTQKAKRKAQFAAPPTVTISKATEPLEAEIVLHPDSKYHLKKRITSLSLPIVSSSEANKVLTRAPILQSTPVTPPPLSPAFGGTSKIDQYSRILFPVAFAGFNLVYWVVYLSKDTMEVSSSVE

SMILES | Ki [1] [nM] | Ki [2] [nM] | Ki [3] [nM] | Ratio [4] | Ki [5] [nM] | Ki [6] [nM]
C#Cc1ccc2c(c1)C(=O)N1CCC[C@H]1c1c(-c3nc(C(C)C)no3)ncn1-2 | 4.8 | 97 | 85 | 15 | 73 | 333
C#Cc1ccc2c(c1)C(=O)N1CC[C@H]1c1c(-c3nc(CC)no3)ncn1-2 | 12.7 | 184 | 150 | 17 | 220 | 361
C#Cc1ccc2c(c1)C(=O)N(C)Cc1c(C(=O)OCC)ncn1-2 | 0.49 | 25.8 | 21.4 | 58 | 28.4 | 28.8
COc1ccc2c(c1)C(=O)N(C)Cc1c(C(=O)OC(C)(C)C)ncn1-2 | 0.293 | 7.42 | – | 23 | 6.74 | 8.28
C#Cc1ccc2c(c1)C(=O)N(C)Cc1c(C(=O)OC(C)(C)C)ncn1-2 | 0.4 | 18.7 | 26.3 | 67.3 | 26.9 | 5.1
CCOC(=O)c1ncn2c1[C@@H]1CCCN1C(=O)c1cc(Br)ccc1-2 | 1 | 15 | 29 | 49 | 49 | 46
CN1Cc2c(C(=O)OC(C)(C)C)ncn2-c2ccc(C#CC[Si](C)(C)C)cc2C1=O | 23 | 337 | 387 | 12 | 275 | 301
C#Cc1ccc2c(c1)C(=O)N1CC[C@H]1c1c(C(=O)OCC)ncn1-2 | 0.37 | 10 | 12 | 57 | 21 | 42
C#Cc1ccc2c(c1)C(=O)N1CCC[C@H]1c1c(-c3nc(CC)no3)ncn1-2 | 2.4 | 85 | 40 | 36 | 86 | 150
C#Cc1ccc2c(c1)C(=O)N1CC[C@H]1c1c(-c3nc(C)no3)ncn1-2 | 7.2 | 91 | 56 | – | – | 266
C#Cc1ccc2c(c1)C(=O)N1CCC[C@H]1c1c(-c3nc(C)no3)ncn1-2 | 3.7 | 91 | 70 | 24 | 89 | 301
CN1Cc2c(C(=O)OC(C)(C)C)ncn2-c2ccc(Cl)cc2C1=O | 0.65 | 29.1 | 21.6 | 26.6 | 17.3 | 4
C#Cc1ccc2c(c1)C(=O)N1CCC[C@@H]1c1c(-c3nc(C)no3)ncn1-2 | 157 | > 1000 | > 1000 | – | > 1000 | > 1000
CC(C)N(Cc1ncn2c1CN(C)C(=O)c1cc(Cl)ccc1-2)C(C)C | 1350 | 6270 | 12600 | 3.2 | 4200 | 8600
CCOC(=O)c1ncn2c1CN(C)C(=O)c1cc(OCC)ccc1-2 | 1.07 | 16.9 | 36 | 12.4 | 11.2 | 51.5
CCOC(=O)c1ncn2c1[C@H]1CCCN1C(=O)c1cc(Br)ccc1-2 | > 1000 | > 1000 | > 1000 | – | > 1000 | > 1000
CCOC(=O)c1ncn2c1CN(C)C(=O)c1cc(Cl)ccc1-2 [Ro-151310] | – | – | – | 8 | – | –
CN1Cc2c(C(=O)OC(C)(C)C)ncn2-c2ccc(O)cc2C1=O | 0.14 | 0.53 | – | 10.7 | 1.5 | 6.89
CN1Cc2c(CO)ncn2-c2ccc(Cl)cc2C1=O | > 300 | > 300 | > 300 | – | > 300 | > 300
C=Cc1ccc2c(c1)C(=O)N(C)Cc1c(C(=O)OCC)ncn1-2 | 0.4 | 6.9 | 10.2 | 20.8 | 8.3 | –
CCOC(=O)c1ncn2c1CN(C)C(=O)c1cc(C#C[Si](C)(C)C)ccc1-2 | 5 | 198 | 142 | 24.2 | – | 114
CN1Cc2c(C(=O)OC(C)(C)C)ncn2-c2ccc(N3CCCC3)cc2C1=O | 9.25 | 169 | – | 0.63 | 5.8 | 325
CCOC(=O)c1ncn2c1CN(C)C(=O)c1cc(C#CC[Si](C)(C)C)ccc1-2 | > 300 | > 300 | > 300 | – | > 300 | > 300
CCOC(=O)c1ncn2c1[C@H]1CCCN1C(=O)c1cc(C#C[Si](C)(C)C)ccc1-2 | > 1000 | > 1000 | > 1000 | – | > 1000 | > 1000
CCOC(=O)c1ncn2c1CN(C)C(=O)c1cc(N=[N+]=[N-])ccc1-2 [Ro-154513] | 0.27 | – | – | – | – | –
CN1Cc2c(C(=O)OC(C)(C)C)ncn2-c2ccc(N=[N+]=[N-])cc2C1=O | 0.3 | 5.66 | – | 24.3 | 7.25 | 5.25
